Assay results as given in ChEMBL document CHEMBL1649075, “Synthesis and biological evaluation of (6- and 7-phenyl) coumarin derivatives as selective nonsteroidal inhibitors of 17β-hydroxysteroid dehydrogenase type 1” (J Med Chem, 2011).
Calls of active or inactive are those of the source. The calls are words filed in the database; no cut-off is given here.

Assays:
17β-HSD1 (Homo sapiens) [1] = experiment: Displacement of [3H]estrone human recombinant 17beta-HSD1 expressed in Escherichia coli BL21 (DE3)-RIL at 6 uM by scintillation counting in presence of NADPH
17β-HSD1 (Homo sapiens) [2] = experiment: Displacement of [3H]estrone human recombinant 17beta-HSD1 expressed in Escherichia coli BL21 (DE3)-RIL at 0.6 uM by scintillation counting in presence of NADPH
17β-HSD2 (Homo sapiens) [3] = experiment: Displacement of [3H]estradiol human recombinant 17beta-HSD2 expressed in Escherichia coli BL21 (DE3)-RIL at 0.6 uM by scintillation counting in presence of NAD+
17β-HSD2 (Homo sapiens) [4] = experiment: Displacement of [3H]estradiol human recombinant 17beta-HSD2 expressed in Escherichia coli BL21 (DE3)-RIL at 6 uM by scintillation counting in presence of NAD+
[5] = molecular target: T1, Estrogen receptor (Homo sapiens) (UniProt P03372); experiment: Displacement of [3H]estradiol from human recombinant ERalpha after 16 hrs by liquid scintillation counting relative to estradiol
T1 sequence (whole entry): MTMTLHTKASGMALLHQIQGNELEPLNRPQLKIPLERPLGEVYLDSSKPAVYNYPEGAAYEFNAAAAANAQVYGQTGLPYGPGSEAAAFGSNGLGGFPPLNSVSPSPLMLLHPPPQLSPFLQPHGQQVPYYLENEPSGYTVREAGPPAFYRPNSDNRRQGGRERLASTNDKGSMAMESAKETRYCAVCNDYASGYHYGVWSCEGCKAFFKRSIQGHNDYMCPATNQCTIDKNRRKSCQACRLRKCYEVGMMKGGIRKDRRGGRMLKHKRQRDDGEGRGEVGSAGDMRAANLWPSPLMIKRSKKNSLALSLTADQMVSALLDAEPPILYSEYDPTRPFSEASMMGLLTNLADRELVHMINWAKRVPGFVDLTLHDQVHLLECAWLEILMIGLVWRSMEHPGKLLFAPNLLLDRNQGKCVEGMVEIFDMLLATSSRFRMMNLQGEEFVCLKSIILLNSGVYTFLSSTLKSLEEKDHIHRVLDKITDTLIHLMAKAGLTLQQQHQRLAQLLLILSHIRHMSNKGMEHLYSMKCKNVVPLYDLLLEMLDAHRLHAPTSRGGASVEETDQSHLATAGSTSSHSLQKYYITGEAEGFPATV
Outline: (§1)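 Recombinant human ERα or ERβ (0.9 nM) was incubated with 9 nM [2,4,6,7-³H]-E2 and test compound (10^-9 to 10^-5 M) at 4 °C, for 18 h per methods (16 h per table footnote). Nonspecific binding was set with 6 μM E2. Complexes were bound to hydroxyapatite in Tris pH 7.5, washed four times, and counted by liquid scintillation. Runs were in triplicate. RBA = IC50(E2)/IC50(compound) × 100.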

[6] = molecular target: Estrogen receptor beta (Homo sapiens) (UniProt Q92731); experiment: Displacement of [3H]estradiol from human recombinant ERbeta after 16 hrs by liquid scintillation counting relative to estradiol
Outline: as §1

17β-HSD2 (Homo sapiens) [7] = experiment: Displacement of [3H]estradiol human recombinant 17beta-HSD2 expressed in Escherichia coli BL21 (DE3)-RIL at 60 uM by scintillation counting in presence of NAD+

Estrogen receptor beta (Homo sapiens), sequence (Q92731 whole entry): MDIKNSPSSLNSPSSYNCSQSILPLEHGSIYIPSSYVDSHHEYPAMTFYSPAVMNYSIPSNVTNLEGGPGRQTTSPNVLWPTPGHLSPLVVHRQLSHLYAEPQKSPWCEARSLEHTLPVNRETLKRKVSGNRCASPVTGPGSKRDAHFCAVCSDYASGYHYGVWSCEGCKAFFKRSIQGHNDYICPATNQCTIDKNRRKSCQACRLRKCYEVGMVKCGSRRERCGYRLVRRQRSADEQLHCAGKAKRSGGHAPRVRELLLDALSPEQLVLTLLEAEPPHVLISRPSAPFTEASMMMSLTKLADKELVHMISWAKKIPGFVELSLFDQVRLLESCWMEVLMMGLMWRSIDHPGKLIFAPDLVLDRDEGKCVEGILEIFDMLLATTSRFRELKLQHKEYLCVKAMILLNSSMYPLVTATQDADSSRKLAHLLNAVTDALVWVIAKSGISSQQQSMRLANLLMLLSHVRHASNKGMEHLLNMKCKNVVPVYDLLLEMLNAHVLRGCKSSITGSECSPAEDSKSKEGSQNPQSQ

Row | SMILES | inhibition (17β-HSD1 (Homo sapiens) [1]) | inhibition (17β-HSD1 (Homo sapiens) [2]) | also measured
1 | CCOC(=O)c1cc2ccc(-c3ccc(Cl)cc3)cc2oc1=O | inactive | inactive | 
2 | CC(=O)c1cc2cc(-c3ccc(Cl)cc3)ccc2oc1=O | inactive | inactive | 
3 | O=c1ccc2cc(Br)ccc2o1 | inactive | inactive | 
4 | CCOC(=O)c1cc2cc(-c3ccc(OC)cc3)ccc2oc1=O | 7% | inactive | 
5 | COc1ccc2cc(C(C)=O)c(=O)oc2c1 | 25% | 23% | inhibition (17β-HSD2 (Homo sapiens) [3]): inactive; inhibition (17β-HSD2 (Homo sapiens) [4]): inactive
6 | O=c1ccc2ccc(-c3ccc(Cl)cc3)cc2o1 | 9% | inactive | 
7 | COc1ccc(-c2ccc3cc(C(C)=O)c(=O)oc3c2)cc1 | 86% | 48% | Activity [5]: inactive; inhibition (17β-HSD2 (Homo sapiens) [3]): inactive; Activity [6]: inactive; inhibition (17β-HSD2 (Homo sapiens) [7]): inactive; inhibition (17β-HSD2 (Homo sapiens) [4]): inactive
8 | CCOC(=O)c1cc2cc(-c3ccc(F)cc3)ccc2oc1=O | 21% | 21% | 
9 | O=c1ccc2cc(-c3ccc(O)cc3)ccc2o1 | 30% | 4% | 
10 | CCOC(=O)c1cc2ccc(OS(=O)(=O)C(F)(F)F)cc2oc1=O | inactive | inactive | 
11 | O=c1ccc2cc(-c3ccccc3)ccc2o1 | 18% | inactive | 
12 | CCOC(=O)c1cc2cc(-c3ccccc3)ccc2oc1=O | 21% | inactive | 
13 | CCOC(=O)c1cc2ccc(-c3ccc(OC)cc3)cc2oc1=O | 1% | inactive | 
14 | CCOC(=O)c1cc2ccc(-c3ccccc3)cc2oc1=O | 7% | inactive | 
15 | CCOC(=O)c1cc2cc(Br)ccc2oc1=O | inactive | inactive | 
16 | O=c1ccc2cc(-c3ccc(Cl)cc3)ccc2o1 | 10% | inactive | 
17 | CCOC(=O)c1cc2ccc(-c3ccc(C)cc3)cc2oc1=O | 9% | 11% | 
18 | CC(=O)c1cc2ccc(-c3ccc(F)cc3)cc2oc1=O | 13% | 6% | 

Row | SMILES | inhibition (17β-HSD1 (Homo sapiens) [1]) | inhibition (17β-HSD1 (Homo sapiens) [2]) | also measured
19 | CC(=O)c1cc2cc(-c3ccc(C)cc3)ccc2oc1=O | inactive | inactive | 
20 | CC(=O)c1cc2cc(-c3ccc(F)cc3)ccc2oc1=O | 59% | 15% | 
21 | COc1ccc(-c2ccc3oc(=O)c(C(C)=O)cc3c2)cc1 | inactive | inactive | 
22 | COc1ccc(-c2ccc3ccc(=O)oc3c2)cc1 | 10% | inactive | 
23 | O=c1ccc2ccc(OS(=O)(=O)C(F)(F)F)cc2o1 | 9% | inactive | 
24 | O=c1ccc2ccc(-c3ccc(O)cc3)cc2o1 | 43% | inactive | 
25 | CC(=O)c1cc2ccc(OS(=O)(=O)C(F)(F)F)cc2oc1=O | 100% | 60% | Activity [5]: inactive; inhibition (17β-HSD2 (Homo sapiens) [3]): inactive; Activity [6]: inactive; inhibition (17β-HSD2 (Homo sapiens) [4]): inactive
26 | CCOC(=O)c1cc2cc(-c3ccc(Cl)cc3)ccc2oc1=O | 14% | 10% | 
27 | CC(=O)c1cc2ccc(-c3ccc(O)cc3)cc2oc1=O | 100% | 76% | Activity [5]: inactive; inhibition (17β-HSD2 (Homo sapiens) [3]): inactive; Activity [6]: inactive; inhibition (17β-HSD2 (Homo sapiens) [7]): inactive; inhibition (17β-HSD2 (Homo sapiens) [4]): inactive
28 | CC(=O)c1cc2ccc(-c3ccc(C)cc3)cc2oc1=O | 72% | 40% | inhibition (17β-HSD2 (Homo sapiens) [7]): inactive; inhibition (17β-HSD2 (Homo sapiens) [4]): inactive
29 | C[C@]12CC[C@H]3C(=CCc4cc(O)ccc43)[C@@H]1CCC2=O |  |  | RBA [5]: 0.15%; RBA [6]: 1.4%
30 | CC(=O)c1cc2cc(-c3ccccc3)ccc2oc1=O | inactive | inactive | 
31 | O=c1ccc2ccc(-c3ccccc3)cc2o1 | 10% | inactive | 
32 | Cc1ccc(-c2ccc3oc(=O)ccc3c2)cc1 | inactive | inactive | 
33 | COc1ccc(-c2ccc3oc(=O)ccc3c2)cc1 | 26% | 7% | 
34 | CC(=O)c1cc2ccc(-c3ccc(Cl)cc3)cc2oc1=O | 17% | 12% | 
35 | CCOC(=O)c1cc2cc(-c3ccc(C)cc3)ccc2oc1=O | 16% | 6% | 
36 | Cc1ccc(-c2ccc3ccc(=O)oc3c2)cc1 | 29% | 10% | 
